Results from PubChem BioAssay.
Results filed as inconclusive are left out.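 Rule for the calls, unless noted: active = cell viability at or below a set limit in both duplicate runs, the limit being the all-compound median minus 4 SD (cut at about 23% in these data, passing the limit was not always enough); inconclusive = no clear call, values can overlap the other calls; inactive = the rest.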

Key:
[1] = OD615 S. cerevisiae growth inhibition, permissive medium, pilot counter-assay, permissive growth control for S. cerevisiae lifespan shortening project (AID 705;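 active = growth inhibition above 25% in both replicates, a cutoff set 3 SD above the mean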); conditions: OD615, 24 h, at 10 µM, active compounds read high
Summary of the method: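 Material: engineered DeaD yeast; compound dosing: one dose 10 µM, DMSO 0.25% final; measure: yeast growth inhibition indicated by reduced 24 h OD615; detection: OD615 turbidity read; incubation: cells pre-grown 4 h, then 24 h compound exposure, 30 °C humidified; medium: permissive synthetic complete medium with raffinose and galactose carbon sources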

[2] = Restrictive medium S. cerevisiae growth inhibition, OD615, pilot screen of yeast lifespan reduction project, restrictive growth control (AID 706;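 active = growth inhibition above a set limit, 3 SD over mean compound inhibition, in both replicates, cut at about 43% in these data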;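 note: modified DeaD lifespan yeast strain shifted to restrictive glucose medium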); conditions: OD615, 48 h, at 10 µM, active compounds read high
Summary of the method: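 material = engineered S. cerevisiae DeaD strain | medium = glucose-based CSMM-D restrictive medium | times = 4 h pre-incubation, 48 h exposure at 30 °C | technique = OD615 absorbance reading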

[3] = viability gain of MRP-1-high H69AR cells under doxorubicin, pilot screen, MRP-1 activator project, CellTiter-Glo, duplicate (AID 807;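 active = viability increase at or above a cutoff of the median across tested compounds plus 3 SD, cut at about 8.5% in these data, passing the limit was not always enough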;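 note: compound pretreatment 18-22 h then 72 h combined with doxorubicin; 0% = doxorubicin alone and 100% = vehicle without doxorubicin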); conditions: H69AR viability with doxorubicin, CellTiter-Glo luminescence; at 10 µM; active compounds read high
[4] = growth suppression of beta-catenin knockout HCT116, pilot screen, human colon tumor cells (AID 823); conditions: CellTiter-Glo, 60 h, at 10 µM, active compounds read low;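 note: 0% = wells killed by 20 µM Hyamine and 100% = untreated DMSO cell wells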
[5] = growth suppression of PTEN-deleted HCT116, pilot screen, cell-based, HCT116 clonal line, CellTiter-Glo (AID 824;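 active = viability at or below 27.92% in each of two runs, the all-compound median minus 4 SD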;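 note: 0% = 20 µM Hyamine control and 100% = vehicle cell control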); conditions: 60 h, at 10 µM, active compounds read low
[6] = inhibitors of the yeast RAM network, pilot screen, dse1pr::URA3 reporter, 5-FOA selection (AID 869;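 active = inhibition over a set limit, the all-compound mean plus 3 SD, in both replicate runs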;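 note: 0% = DMSO wells with no growth and 100% = 10 µM 1-NA-PP1 with full growth; RAM network block rescues cells from 5-FOA so hits raise OD615 growth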); conditions: S. cerevisiae dse1pr::URA3 5-FOA growth, OD615, 2 d; at 10 µM; active compounds read high; strain carries analog-sensitive mutant Cbk1 kinase
[7] = RAM signaling pathway blockade in yeast – S. cerevisiae, Pdr1DBD-CYC8 efflux-inhibited sensitized strain, primary screen (AID 1298;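 active = RAM network inhibition above 8.4% in each of two replicates, 3 SD over the compound average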;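 note: 0% = DMSO untreated cells without growth and 100% = 10 µM 1-NA-PP1 full growth; higher means more yeast growth rescued from 5-FOA killing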); conditions: S. cerevisiae cbk1-as DSE1-URA3 strain, 5-FOA growth OD615, 2 d; at 50 µM; active compounds read high

CC1CCCCN1CCn1cnc2c([nH]c3ccccc32)c1=O (stereo not drawn)
inactive: growth inhibition [1] -2.21% | growth inhibition [2] 5.29% | viability increase [3] -4.17% | viability [4] 88.1% | viability [5] 87.4% | inhibition [6] -0.135% | RAM network inhibition [7] 4.11%

Cc1nn(-c2cccc(C(F)(F)F)c2)c(Cl)c1/C=N/n1cnnc1
inactive: growth inhibition [1] -2.49% | growth inhibition [2] 17% | viability increase [3] -6.44% | viability [4] 87.7% | viability [5] 85.7% | inhibition [6] -0.18% | RAM network inhibition [7] 1.77%

CC(C)c1nc(SCC(=O)N2CCOCC2)c2c(=O)n(C)c(=O)n(C)c2n1
inactive: growth inhibition [1] 2.91% | growth inhibition [2] -8.92% | viability increase [3] -1.75% | viability [4] 102% | viability [5] 95.6% | inhibition [6] 2.57% | RAM network inhibition [7] -2.21%

CCOC(=O)CON1C(=O)C(C)(C)N(OCC(=O)OCC)C(=O)C1(C)C
inactive: growth inhibition [1] -0.865% | growth inhibition [2] -9.37% | viability increase [3] -0.75% | viability [4] 104% | viability [5] 101% | inhibition [6] 0.38% | RAM network inhibition [7] 1.33%

COc1cccc(/C=C2\N=C(SC)SC2=O)c1OC
inactive: growth inhibition [1] -20.1% | growth inhibition [2] -7.18% | viability increase [3] -3.76% | viability [4] 89.8% | viability [5] 105% | inhibition [6] 3.8% | RAM network inhibition [7] 8.12%

COC(=O)c1ccc(NS(=O)(=O)c2ccc3c(c2)oc(=O)n3C)cc1
inactive: growth inhibition [1] -4.12% | growth inhibition [2] -3.33% | viability increase [3] 1.49% | viability [4] 103% | viability [5] 96.4% | inhibition [6] 0.69% | RAM network inhibition [7] 7.21%

O=C(Cn1c(CN2CCCCC2)nc2ccccc2c1=O)NC1CCCCC1
inactive: growth inhibition [1] -7.65% | growth inhibition [2] -24.4% | viability increase [3] -2.4% | viability [4] 95.4% | viability [5] 88% | inhibition [6] -0.59% | RAM network inhibition [7] -1.71%

CCc1ccc(C2CC(c3ccccc3)Nc3nc(N)nn32)cc1 (stereo not drawn)
inactive: growth inhibition [1] -5.9% | growth inhibition [2] -6.06% | viability increase [3] 0.7% | viability [4] 97.3% | viability [5] 100% | inhibition [6] -0.27% | RAM network inhibition [7] 5.98%

COCCN(CCOC)Cc1c(C)[nH]c2c(C)c(C)ccc2c1=O
inactive: growth inhibition [1] -16.2% | growth inhibition [2] -9.49% | viability increase [3] -1.96% | viability [4] 96.8% | viability [5] 100% | inhibition [6] 2.54% | RAM network inhibition [7] 3.28%

CCOc1ccc(C2N(c3ccc(OC)cc3)C(=O)C3CCCN32)cc1OC (stereo not drawn)
inactive: growth inhibition [1] -1.7% | growth inhibition [2] -0.11% | viability increase [3] -2.39% | viability [4] 98.7% | viability [5] 101% | inhibition [6] 1.57% | RAM network inhibition [7] 3%

CCOc1ccc(N(CC(=O)NCCSc2ccccn2)S(C)(=O)=O)cc1
inactive: growth inhibition [1] 0.64% | growth inhibition [2] 2.82% | viability increase [3] -3.63% | viability [4] 97.8% | viability [5] 95.3% | inhibition [6] 0.35% | RAM network inhibition [7] 3.38%

COc1ccc(CCNC(=O)c2ccco2)cc1
inactive: growth inhibition [1] 13.4% | growth inhibition [2] 8.97% | viability increase [3] -2.79% | viability [4] 107% | viability [5] 91.8% | inhibition [6] 1.58% | RAM network inhibition [7] -1.03%

CN(C)CCN(Cc1ccccc1)c1ccnc(N(C)C)c1C#N
inactive: growth inhibition [1] -13.2% | growth inhibition [2] -17.6% | viability increase [3] -4.22% | viability [4] 85.2% | viability [5] 89.5% | inhibition [6] 1.11% | RAM network inhibition [7] 2.08%

CCCNC(=O)CS(=O)Cc1nc(-c2ccc(OC)cc2)oc1C (stereo not drawn)
inactive: growth inhibition [1] -5.5% | growth inhibition [2] 19.6% | viability increase [3] -2.12% | viability [4] 97.2% | viability [5] 93.9% | inhibition [6] 1.62% | RAM network inhibition [7] 3.43%

C=CCSc1nc2c(cnn2-c2ccc(C)c(C)c2)c(=O)[nH]1
inactive: growth inhibition [1] -6.23% | growth inhibition [2] -5.07% | viability increase [3] -1.43% | viability [4] 93.3% | viability [5] 93.1% | inhibition [6] 4.19% | RAM network inhibition [7] 0.11%

Cn1c(C(=O)N2CCN(Cc3ccc4c(c3)OCO4)CC2)cc2c(=O)n(C)c3ccccc3c21
inactive: growth inhibition [1] -1.14% | growth inhibition [2] 0.725% | viability increase [3] -1.54% | viability [4] 67.9% | viability [5] 71.9% | inhibition [6] 3.29% | RAM network inhibition [7] 0.67%

COc1ccc(S(=O)(=O)N(C)c2c(C)n(C)n(-c3ccccc3)c2=O)cc1OC
inactive: growth inhibition [1] -5.13% | growth inhibition [2] 0.325% | viability increase [3] -1.65% | viability [4] 95.5% | viability [5] 102% | inhibition [6] 0.535% | RAM network inhibition [7] 3.38%

COc1ccc(OC)c(NC(=O)Nc2nnc(N3CCC(C)CC3)s2)c1
inactive: growth inhibition [1] -10.7% | growth inhibition [2] -9.16% | viability increase [3] 0.87% | viability [4] 93.1% | viability [5] 92.7% | inhibition [6] 1.01% | RAM network inhibition [7] 2.27%

Cc1cccc(NC(=O)C2CCN(S(=O)(=O)c3cccc4cccnc34)CC2)n1
inactive: growth inhibition [1] -2.91% | growth inhibition [2] 4.94% | viability increase [3] -3.03% | viability [4] 87.2% | viability [5] 84.7% | inhibition [6] 1.35% | RAM network inhibition [7] 1.44%

C/C(=C1\SC(N2CCOCC2)=NC1=O)c1ccccc1
inactive: growth inhibition [1] -19.6% | growth inhibition [2] -10.6% | viability increase [3] -2.49% | viability [4] 97% | viability [5] 102% | inhibition [6] 0.76% | RAM network inhibition [7] 1.09%

Nc1cccc(C(=O)Nc2ccc(N)cc2Cl)c1
inactive: growth inhibition [1] -18.5% | growth inhibition [2] -7.93% | viability increase [3] -0.9% | viability [4] 103% | viability [5] 106% | inhibition [6] 2.42% | RAM network inhibition [7] 2.91%

COc1ccc(NC(=O)N(CCCN2CCOCC2)Cc2cccnc2)c(OC)c1
inactive: growth inhibition [1] -7.71% | growth inhibition [2] -3.92% | viability increase [3] -1.79% | viability [4] 100% | viability [5] 103% | inhibition [6] 1.03% | RAM network inhibition [7] 1.81%

CN(C)S(=O)(=O)c1ccc(C(=O)Nc2ccccn2)cc1
inactive: growth inhibition [1] -10.3% | growth inhibition [2] -19.3% | viability increase [3] -0.7% | viability [4] 96.6% | viability [5] 89.2% | inhibition [6] 1.31% | RAM network inhibition [7] -1.36%

Cc1cc(OCc2ccc(F)cc2)nc(-c2ccccc2O)n1
inactive: growth inhibition [1] -0.25% | growth inhibition [2] -3.18% | viability increase [3] 2.19% | viability [4] 76.6% | viability [5] 70.3% | inhibition [6] 1.35% | RAM network inhibition [7] 2.72%
